Here are results for 6 compounds from ChEMBL document CHEMBL3232807, “Genomics-guided discovery of endophenazines from Kitasatospora sp. HKI 714” (2014).

Values after ≈ are worked out from the molar mass of the structure shown.

Common to all, as to format: functional
One assay relates to Mycolicibacterium vaccae. Kind of assay: Antimicrobial activity against Mycobacterium vaccae IMET 10670 by broth dilution method. The method in brief: (§1)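 MIC was determined by broth dilution following the NCCLS standard method.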
Another assay has as its system Staphylococcus aureus. As to the kind of experiment: Antimicrobial activity against methicillin-resistant Staphylococcus aureus SG 511 by broth dilution method. The procedure, abridged:
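MIC was determined by broth dilution following NCCLS guidelines, using S. aureus SG 511 (MRSA).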

The test system of assay [1] is Mycolicibacterium fortuitum. Kind of assay: Antimicrobial activity against Mycobacterium fortuitum IMET 10667 by broth dilution method. The method in brief: as §1
For a further assay, the system named is Mycolicibacterium aurum. Kind of assay: Antimicrobial activity against Mycobacterium aurum SB 66 by broth dilution method. The procedure, abridged:
as §1

In assay [2] the test system is Mycolicibacterium smegmatis. Kind of assay: Antimicrobial activity against Mycobacterium smegmatis SG 987 by broth dilution method. The method in brief: as §1
Assay [3] has as its system Mycobacterium tuberculosis. As to the kind of experiment: Antimicrobial activity against Mycobacterium tuberculosis by BACTEC radiometric assay.
Assay [4] concerns Mycobacterium avium complex sp. Kind of assay: Antimicrobial activity against Mycobacterium avium complex by BACTEC radiometric assay.

Turning to `O=C(O)c1cccc2c1Nc1ccccc1N2C(=O)CO`, the minimum inhibitory concentration (MIC) in the assay on Mycolicibacterium vaccae came to 25 µg/mL (≈ 87.9 µM); with Staphylococcus aureus, 100 µg/mL (≈ 352 µM); in assay [1] it was 50 µg/mL (≈ 176 µM); in the assay on Mycolicibacterium aurum, 50 µg/mL (≈ 176 µM); in assay [2], 50 µg/mL (≈ 176 µM).
With `C/C(=C\Cc1cccc2nc3cccc(C(=O)O)c3nc12)CO`, the MIC was determined as 25 µg/mL (≈ 81.1 µM) against Mycolicibacterium vaccae; 100 µg/mL (≈ 324 µM) in the assay with Staphylococcus aureus; 25 µg/mL (≈ 81.1 µM) in assay [1]; 25 µg/mL (≈ 81.1 µM) in the assay on Mycolicibacterium aurum; 50 µg/mL (≈ 162 µM) in assay [2].
With `CC(C)(O)/C=C/c1cccc2nc3cccc(C(=O)O)c3nc12`, the MIC is 25 µg/mL (≈ 81.1 µM) in the assay on Mycolicibacterium vaccae; 100 µg/mL (≈ 324 µM) against Staphylococcus aureus; 25 µg/mL (≈ 81.1 µM) in assay [1]; 25 µg/mL (≈ 81.1 µM) with Mycolicibacterium aurum; 50 µg/mL (≈ 162 µM) in assay [2].
On to `O=C(O)c1cn(C2CC2)c2cc(N3CCNCC3)c(F)cc2c1=O` [CIPROFLOXACIN], for which the MIC with Mycolicibacterium vaccae is 0.1 µg/mL (≈ 0.302 µM); with Staphylococcus aureus, 12.5 µg/mL (≈ 37.7 µM); in assay [1], 0.1 µg/mL (≈ 0.302 µM); in the assay with Mycolicibacterium aurum, 0.1 µg/mL (≈ 0.302 µM); in assay [2], 0.78 µg/mL (≈ 2.35 µM).
`CC(C)/N=c1\cc2n(-c3ccc(Cl)cc3)c3ccccc3nc-2cc1Nc1ccc(Cl)cc1` [CLOFAZIMINE]: the MIC in assay [3] and in assay [4] was 0.12 µg/mL (≈ 0.253 µM) each time.
In the case of `O=C(O)c1cccc2nc3ccccc3nc12` [PHENAZINE-1-CARBOXYLIC ACID], the MIC in the assay with Mycolicibacterium vaccae came to 25 µg/mL (≈ 111 µM); against Staphylococcus aureus it was 100 µg/mL (≈ 446 µM); in assay [1], 50 µg/mL (≈ 223 µM); against Mycolicibacterium aurum, 50 µg/mL (≈ 223 µM); in assay [2] it was 50 µg/mL (≈ 223 µM).
